One data set relates to Artemia salina. In words: Cytotoxicity in brine shrimps larvae assessed as mortality after 24 hrs. The format is functional. Particulars: read-out: ED50 (the source's name). The method, boiled down:
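Artemia salina nauplii hatched 38 h under constant aeration in sterile brine (sea salt 38 g/L, pH 8.5 with 1 N NaOH). Ten nauplii per vial were exposed to a range of compound concentrations at 37 °C for 24 h under incandescent light, alongside vehicle-treated controls. Survivors were counted, % lethality was taken from mean survivors versus control, and ED50 came from probit analysis.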

Data set [1] has as its system Rattus norvegicus. Briefly: Antihyperglycemic activity in po dosed streptozotocin-induced type 2 diabetic Wistar albino rat assessed as reduction in plasma glucose level by glucometer. The format is functional, organism-based. The method, boiled down: (§1)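 Wistar albino rats of either sex, 150–200 g, fasted 16 h. Diabetes induced by nicotinamide 150 mg/kg, then STZ 65 mg/kg in citrate buffer pH 4.5. Glucose confirmed after 48 h. Groups of six. Oral dosing as 0.25% sodium CMC suspension at 10, 30 or 50 mg/kg. Rosiglitazone was the reference. Retro-orbital plasma glucose measured by glucometer before dosing and at 1, 2, 4, 6, 8, 12 and 24 h. Results as mean ± SEM, compared by ANOVA, t-test and Dunnett's test.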

The test system of a further data set is Bacillus subtilis. Briefly: Antibacterial activity against Bacillus subtilis NCIM 2063 after 24 hrs by NCCLS agar well diffusion method. The format is functional. Particulars: NCIM 2063, 24 h. The method, boiled down: (§2)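 Nutrient agar seeded with 0.1 mL bacterial suspension (10⁵ CFU/mL in 0.85% saline). 6 mm wells filled with 0.1 mL compound. Plates in triplicate, 37 ± 0.5 °C for 24 h. MIC = lowest concentration giving complete growth inhibition.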

The test system of the next data set is Bacillus pumilus. Briefly: Antibacterial activity against Bacillus pumilus NCIM 2327 after 24 hrs by NCCLS agar well diffusion method. The format is functional. Particulars: NCIM 2327, 24 h. The method, boiled down: as §2
(Agar diffusion results depend on both activity and mobility in agar.)

Another data set deals with Staphylococcus aureus. In words: Antibacterial activity against Staphylococcus aureus NCIM 2079 after 24 hrs by NCCLS agar well diffusion method. The conditions noted are these: NCIM 2079, 24 h. The format is functional. The method, boiled down:
as §2

For the next data set, the system named is Micrococcus luteus. In words: Antibacterial activity against Micrococcus luteus NCIM 2155 after 24 hrs by NCCLS agar well diffusion method. The format is functional. The conditions noted are these: NCIM 2155, 24 h. An outline of the steps:
as §2

The test system of a further data set is Pseudomonas aeruginosa. In words: Antibacterial activity against Pseudomonas aeruginosa NCIM 2036 after 24 hrs by NCCLS agar well diffusion method. The format is functional. Particulars: NCIM 2036, 24 h. The method, boiled down: as §2
Another data set relates to Klebsiella pneumoniae. In words: Antibacterial activity against Klebsiella pneumoniae NCIM 5082 after 24 hrs by NCCLS agar well diffusion method. The format is functional. Particulars: NCIM 5082, 24 h. The method, boiled down:
as §2

For another data set, the system named is Escherichia coli. Briefly: Antibacterial activity against Escherichia coli NCIM 2065 after 24 hrs by NCCLS agar well diffusion method. The format is functional. Particulars: NCIM 2065, 24 h. The method, boiled down:
as §2

The next data set concerns Proteus vulgaris. In words: Antibacterial activity against Proteus vulgaris NCIM 2813 after 24 hrs by NCCLS agar well diffusion method. The format is functional. Particulars: NCIM 2813, 24 h. An outline of the steps:
as §2

The test system of a further data set is Candida albicans. Briefly: Antifungal activity against Candida albicans NCIM 3102 after 48 hrs by NCCLS agar well diffusion method. The format is functional. The conditions noted are these: NCIM 3102, 48 h. An outline of the steps: (§3)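 Spore suspensions in sterile distilled water adjusted to 10⁶ CFU/mL, 0.1 mL spread on potato-dextrose agar. 6 mm wells received 0.1 mL compound in 1% DMSO (final 16–512 µg/mL). Controls: 1% DMSO and ketoconazole (16 µg/mL). Triplicate plates, 48 h at 28 ± 0.2 °C. MIC = lowest concentration completely inhibiting growth.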

Another data set has as its system Aspergillus niger. Briefly: Antifungal activity against Aspergillus niger NCIM 548 after 48 hrs by NCCLS agar well diffusion method. The format is functional. Particulars: NCIM 548, 48 h. The method, boiled down: as §3
In the next data set the test system is Aspergillus oryzae. In words: Antifungal activity against Aspergillus oryzae NCIM 643 after 48 hrs by NCCLS agar well diffusion method. The format is functional. The conditions noted are these: NCIM 643, 48 h. The method, boiled down:
as §3

The next data set has as its system Penicillium chrysogenum. In words: Antifungal activity against Penicillium chrysogenum NCIM 738 after 48 hrs by NCCLS agar well diffusion method. The format is functional. Particulars: NCIM 738, 48 h. An outline of the steps: as §3
A short description of data set [2]: Toxicity in mouse assessed as changes in vital functions. The format is organism-based. Particulars: in vivo.
Data set [3] has as its system Rattus norvegicus. Briefly: Antihyperglycemic activity in streptozotocin-induced type 2 diabetic Wistar albino rat assessed as reduction in plasma glucose level at 10 mg/kg, po by glucometer. The format is functional. The method, boiled down: as §1
For data set [4], the system named is Rattus norvegicus. In words: Antihyperglycemic activity in streptozotocin-induced type 2 diabetic Wistar albino rat assessed as reduction in plasma glucose level at 30 mg/kg, po by glucometer. The format is functional. The method, boiled down:
as §1

In data set [5] the test system is Rattus norvegicus. In words: Antihyperglycemic activity in streptozotocin-induced type 2 diabetic Wistar albino rat assessed as reduction in plasma glucose level at 50 mg/kg, po by glucometer. The format is functional. An outline of the steps:
as §1

Converted amounts (≈) assume the structure as drawn.

Data on four molecules can be found in ChEMBL document CHEMBL2151038, “Synthesis, characterization and biological evaluation of some novel 2,4-thiazolidinediones as potential cytotoxic, antimicrobial and antihyperglycemic agents” (Bioorg Med Chem Lett, 2012).

In general, MIC refers to the least concentration at which growth counts as inhibited. With `O=C1NC(=O)/C(=C/c2ccc(/C=C/C(=O)c3ccc(F)cc3)cc2)S1`, the EC50 in the data set on Artemia salina came out at 4.32 µg/mL (≈ 12.2 µM). Also, the Activity result in the data set on Rattus norvegicus [1] was “Dose-dependent effect”; with Rattus norvegicus [3] it was 22.74 mg/dL; with Rattus norvegicus [4] it was 25.67 mg/dL; in the data set with Rattus norvegicus [5], 33.12 mg/dL. Further, the MIC against Bacillus subtilis came out at 16 µg/mL (≈ 45.3 µM); in the data set on Bacillus pumilus, 16 µg/mL (≈ 45.3 µM); against Staphylococcus aureus, 32 µg/mL (≈ 90.6 µM); in the data set on Micrococcus luteus, 32 µg/mL (≈ 90.6 µM); against Pseudomonas aeruginosa it was 16 µg/mL (≈ 45.3 µM); against Klebsiella pneumoniae it was 16 µg/mL (≈ 45.3 µM). Moreover, the MIC worked out at 16 µg/mL (≈ 45.3 µM) in the data set with Escherichia coli; 32 µg/mL (≈ 90.6 µM) in the data set on Proteus vulgaris; 32 µg/mL (≈ 90.6 µM) in the data set with Candida albicans; 32 µg/mL (≈ 90.6 µM) in the data set with Aspergillus niger; 32 µg/mL (≈ 90.6 µM) in the data set on Aspergillus oryzae; 16 µg/mL (≈ 45.3 µM) against Penicillium chrysogenum. The MTD in data set [2] came to 2000 mg/kg.

As to `O=C1NC(=O)/C(=C/c2ccc(/C=C/C(=O)c3ccc4c(c3)Cc3ccccc3-4)cc2)S1`, in the data set on Artemia salina, the EC50 was 39.7 µg/mL (≈ 93.6 µM). The Activity result is “Dose-dependent effect” in the data set with Rattus norvegicus [1], 39.83 mg/dL in the data set on Rattus norvegicus [3], 44.62 mg/dL with Rattus norvegicus [4] and 52.81 mg/dL in the data set with Rattus norvegicus [5]. For the same molecule, the minimum inhibitory concentration (MIC) in the data set with Bacillus subtilis amounted to 256 µg/mL (≈ 604 µM); in the data set on Bacillus pumilus it was 256 µg/mL (≈ 604 µM); against Staphylococcus aureus, 256 µg/mL (≈ 604 µM); against Micrococcus luteus, 512 µg/mL (≈ 1210 µM); in the data set on Pseudomonas aeruginosa, 128 µg/mL (≈ 302 µM); against Klebsiella pneumoniae it was 256 µg/mL (≈ 604 µM). For the same molecule, the minimum inhibitory concentration (MIC) against Escherichia coli stood at 128 µg/mL (≈ 302 µM); in the data set with Proteus vulgaris it was 512 µg/mL (≈ 1210 µM); against Candida albicans, 256 µg/mL (≈ 604 µM); with Aspergillus niger, 256 µg/mL (≈ 604 µM); against Aspergillus oryzae, 256 µg/mL (≈ 604 µM); in the data set on Penicillium chrysogenum, 512 µg/mL (≈ 1210 µM). In addition, the MTD in data set [2] is 2000 mg/kg.

For `O=C1NC(=O)/C(=C/c2ccc(/C=C/C(=O)c3ccc(O)cc3)cc2)S1`, the EC50 in the data set with Artemia salina came to 36.2 µg/mL (≈ 103 µM). The Activity entry with Rattus norvegicus [1] is “Dose-dependent effect”; with Rattus norvegicus [3], 21.83 mg/dL; in the data set with Rattus norvegicus [4] it was 30.21 mg/dL; in the data set on Rattus norvegicus [5] it was 37.12 mg/dL. In addition, the MIC with Bacillus subtilis amounted to 256 µg/mL (≈ 729 µM); against Bacillus pumilus, 128 µg/mL (≈ 364 µM); against Staphylococcus aureus it was 128 µg/mL (≈ 364 µM); with Micrococcus luteus it was 256 µg/mL (≈ 729 µM); against Pseudomonas aeruginosa, 512 µg/mL (≈ 1460 µM); with Klebsiella pneumoniae, 128 µg/mL (≈ 364 µM). In addition, the MIC turned out to be 128 µg/mL (≈ 364 µM) against Escherichia coli; 512 µg/mL (≈ 1460 µM) against Proteus vulgaris; 512 µg/mL (≈ 1460 µM) in the data set on Candida albicans; 256 µg/mL (≈ 729 µM) in the data set on Aspergillus niger; 256 µg/mL (≈ 729 µM) in the data set with Aspergillus oryzae; 512 µg/mL (≈ 1460 µM) in the data set with Penicillium chrysogenum. In addition, in data set [2], the MTD came out at 2000 mg/kg.

`Cc1ccc(C(=O)/C=C/c2ccc(/C=C3\SC(=O)NC3=O)cc2)cc1`: in the data set with Artemia salina, the EC50 was 19.7 µg/mL (≈ 56.3 µM). Besides, the Activity result in the data set on Rattus norvegicus [1] is “Dose-dependent effect”; with Rattus norvegicus [3], 17.66 mg/dL; in the data set on Rattus norvegicus [4], 21.81 mg/dL; in the data set on Rattus norvegicus [5], 28.72 mg/dL. The MIC against Bacillus subtilis stood at 32 µg/mL (≈ 91.6 µM); in the data set with Bacillus pumilus it was 32 µg/mL (≈ 91.6 µM); in the data set with Staphylococcus aureus, 32 µg/mL (≈ 91.6 µM); in the data set with Micrococcus luteus, 64 µg/mL (≈ 183 µM); against Pseudomonas aeruginosa it was 32 µg/mL (≈ 91.6 µM); in the data set on Klebsiella pneumoniae it was 64 µg/mL (≈ 183 µM). Moreover, the MIC against Escherichia coli turned out to be 32 µg/mL (≈ 91.6 µM); against Proteus vulgaris it was 64 µg/mL (≈ 183 µM); in the data set with Candida albicans it was 256 µg/mL (≈ 733 µM); in the data set on Aspergillus niger, 256 µg/mL (≈ 733 µM); against Aspergillus oryzae it was 64 µg/mL (≈ 183 µM); against Penicillium chrysogenum it was 64 µg/mL (≈ 183 µM). The MTD in data set [2] is 2000 mg/kg.
